Measured values from ChEMBL document CHEMBL3596194, “Design, synthesis and biological evaluation of bivalent benzoxazolone and benzothiazolone ligands as potential anti-inflammatory/analgesic agents” (Bioorg Med Chem, 2015).
Calls of active or inactive are those of the source. The rule behind the calls is not given here.

system: not listed separately; assay: Cytotoxicity against pig LLC-PK11 cells after 48 hrs by neutral red assay relative to control; assay type: cell-based; conditions: Sus scrofa, LLC-PK11, 48 h
Summary of the method: (§1)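 Cells grown in RPMI-1640 with 10% bovine calf serum and amikacin at 37°C, 5% CO₂. Seeded 25,000 cells/well, grown 24 h, then exposed to compounds diluted in serum-free medium for 48 h. Viability by Neutral Red uptake, % decrease versus vehicle control. IC50 from dose curves, triplicate means. Doxorubicin positive control.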

| Structure (SMILES) | IC50 [µM] |
| --- | --- |
| COc1cccc2c1C(=O)c1c(O)c3c(c(O)c1C2=O)C[C@@](O)(C(=O)CO)C[C@@H]3O[C@H]1C[C@H](N)[C@H](O)[C@H](C)O1 [DOXORUBICIN] | 0.79 |
| c1ccc2oc(SCCCCN3CCN(CCCCSc4nc5ccccc5o4)CC3)nc2c1 | 23.5 |
| O=c1sc2ccccc2n1CCCN1CCN(CCCn2c(=O)sc3ccccc32)CC1 | 23.5 |
| O=c1sc2ccccc2n1CCCN1CCN(CCn2c(=O)sc3ccccc32)CC1 | 24.1 |
| O=c1sc2ccccc2n1CCCCN1CCN(CCCn2c(=O)sc3ccccc32)CC1 | 19.2 |

biological target: T1, Nitric oxide synthase, inducible (Mus musculus) (UniProt P29477); assay: Antiinflammatory activity in mouse RAW264.7 cells assessed as inhibition of LPS-induced iNOS activity up to 25 ug/ml incubated for 30 mins prior to LPS challenge measured after 24 hrs by Griess assay; assay type: cell-based; conditions: not given
T1 sequence (whole entry): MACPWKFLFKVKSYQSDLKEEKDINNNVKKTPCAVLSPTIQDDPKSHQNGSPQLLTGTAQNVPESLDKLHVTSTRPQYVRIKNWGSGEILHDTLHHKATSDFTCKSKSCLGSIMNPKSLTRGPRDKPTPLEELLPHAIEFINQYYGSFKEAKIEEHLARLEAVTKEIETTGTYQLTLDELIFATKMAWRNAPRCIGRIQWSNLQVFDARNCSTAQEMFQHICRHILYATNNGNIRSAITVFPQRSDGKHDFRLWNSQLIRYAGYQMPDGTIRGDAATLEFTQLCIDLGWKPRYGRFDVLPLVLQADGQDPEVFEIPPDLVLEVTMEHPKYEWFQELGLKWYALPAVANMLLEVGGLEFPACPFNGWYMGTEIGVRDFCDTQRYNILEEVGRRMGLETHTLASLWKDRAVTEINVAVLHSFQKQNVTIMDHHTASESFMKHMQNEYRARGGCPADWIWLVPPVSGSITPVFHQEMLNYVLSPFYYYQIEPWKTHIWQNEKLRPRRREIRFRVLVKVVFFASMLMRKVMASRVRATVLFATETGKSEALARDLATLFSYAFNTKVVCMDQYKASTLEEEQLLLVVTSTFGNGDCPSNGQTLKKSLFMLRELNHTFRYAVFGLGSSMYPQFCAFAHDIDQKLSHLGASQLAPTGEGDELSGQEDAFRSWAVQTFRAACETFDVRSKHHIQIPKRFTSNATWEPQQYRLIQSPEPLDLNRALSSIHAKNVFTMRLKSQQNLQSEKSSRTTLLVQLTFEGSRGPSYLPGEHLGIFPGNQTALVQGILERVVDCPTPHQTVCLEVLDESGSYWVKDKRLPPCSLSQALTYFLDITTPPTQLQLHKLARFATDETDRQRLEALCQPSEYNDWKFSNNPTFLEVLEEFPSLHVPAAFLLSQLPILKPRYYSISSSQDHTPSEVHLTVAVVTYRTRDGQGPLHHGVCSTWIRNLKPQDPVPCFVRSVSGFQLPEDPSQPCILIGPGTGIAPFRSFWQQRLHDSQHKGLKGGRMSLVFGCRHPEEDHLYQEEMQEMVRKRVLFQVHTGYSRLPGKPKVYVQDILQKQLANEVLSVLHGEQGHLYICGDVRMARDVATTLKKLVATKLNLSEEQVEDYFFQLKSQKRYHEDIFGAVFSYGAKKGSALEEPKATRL
Summary of the method: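 RAW264.7 macrophages seeded at 50,000 cells/well and grown 24 h to ≥75% confluency. Compounds in serum-free medium added 30 min before LPS (5 μg/mL), then 24 h incubation. Nitrite in the supernatant measured with Griess reagent.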

| Structure (SMILES) | inhibition |
| --- | --- |
| O=c1sc2ccccc2n1CCCN1CCN(CCn2c(=O)sc3ccccc32)CC1 | inactive |
| O=c1oc2ccccc2n1CCCCN1CCN(CCn2c(=O)oc3ccccc32)CC1 | inactive |

system: SK-OV-3; assay: Cytotoxicity against human SKOV3 cells up to 25 ug/ml after 48 hrs by neutral red assay relative to control; assay type: cell-based; conditions: sk-ov-3, 48 h
Summary of the method: (§2)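 Cells grown in RPMI-1640 with 10% bovine calf serum and amikacin at 37 °C, 5% CO2. Seeded at 25,000 cells/well and grown 24 h, then exposed 48 h to samples diluted in serum-free medium. Viability by Neutral Red; % decrease vs vehicle; IC50 from dose curves. Triplicate runs, mean reported; doxorubicin as positive control.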

| Structure (SMILES) | Activity |
| --- | --- |
| O=c1oc2ccccc2n1CCCCCN1CCN(CCCCn2c(=O)oc3ccccc32)CC1 | Non-toxic |
| c1ccc2oc(SCCCCN3CCN(CCCCSc4nc5ccccc5o4)CC3)nc2c1 | Non-toxic |
| O=c1sc2ccccc2n1CCCN1CCN(CCCn2c(=O)sc3ccccc32)CC1 | Non-toxic |
| O=c1sc2ccccc2n1CCCN1CCN(CCn2c(=O)sc3ccccc32)CC1 | Non-toxic |
| O=c1sc2ccccc2n1CCCCN1CCN(CCCn2c(=O)sc3ccccc32)CC1 | Non-toxic |
| O=c1oc2ccccc2n1CCCCN1CCN(CCn2c(=O)oc3ccccc32)CC1 | Non-toxic |

system: Vero; assay: Cytotoxicity against African green monkey Vero cells after 48 hrs by neutral red assay relative to control; assay type: cell-based; conditions: chlorocebus sabaeus; summary of the method: as §1

| Structure (SMILES) | IC50 [µM] |
| --- | --- |
| O=c1oc2ccccc2n1CCCCCN1CCN(CCCCn2c(=O)oc3ccccc32)CC1 | 17.6 |
| COc1cccc2c1C(=O)c1c(O)c3c(c(O)c1C2=O)C[C@@](O)(C(=O)CO)C[C@@H]3O[C@H]1C[C@H](N)[C@H](O)[C@H](C)O1 [DOXORUBICIN] | 0.92 |

system: KB; assay: Cytotoxicity against human KB cells after 48 hrs by neutral red assay relative to control; assay type: cell-based; conditions: not given; summary of the method: as §1

| Structure (SMILES) | IC50 [µM] |
| --- | --- |
| COc1cccc2c1C(=O)c1c(O)c3c(c(O)c1C2=O)C[C@@](O)(C(=O)CO)C[C@@H]3O[C@H]1C[C@H](N)[C@H](O)[C@H](C)O1 [DOXORUBICIN] | 0.22 |
| c1ccc2oc(SCCCCN3CCN(CCCCSc4nc5ccccc5o4)CC3)nc2c1 | 25 |

system: SW1353; assay: Antiinflammatory activity in human SW1353 cells assessed as inhibition of PMA-induced NF-kappaB activity up to 25 ug/ml incubated for 30 mins prior to PMA challenge measured after 8 hrs by luciferase reporter gene assay; assay type: cell-based; conditions: not given
Summary of the method: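 SW1353 chondrosarcoma cells grown in DMEM/F12 with 10% FBS at 37 °C, 5% CO2. Cells electroporated with an NF-κB luciferase plasmid (50 μg/mL, 160 V, one 70-ms pulse) and plated at 1.25 × 10⁵ cells/well. After 24 h, compound was added 30 min before PMA (70 ng/mL), then 8 h incubation. Luciferase read-out as % inhibition vs vehicle; IC50 from dose curves. Sp-1 served as a counter-screen.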

| Structure (SMILES) | inhibition |
| --- | --- |
| O=c1oc2ccccc2n1CCCCCN1CCN(CCCCn2c(=O)oc3ccccc32)CC1 | inactive |
| O=c1sc2ccccc2n1CCCN1CCN(CCCn2c(=O)sc3ccccc32)CC1 | inactive |
| O=c1sc2ccccc2n1CCCN1CCN(CCn2c(=O)sc3ccccc32)CC1 | inactive |
| O=c1oc2ccccc2n1CCCCN1CCN(CCn2c(=O)oc3ccccc32)CC1 | inactive |

system: not listed separately; assay: Antiinflammatory activity in human SW1353 cells assessed as inhibition of PMA-induced NF-kappaB activity incubated for 30 mins prior to PMA challenge measured after 8 hrs by luciferase reporter gene assay; assay type: cell-based; conditions: not given
Summary of the method: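 SW1353 cells in DMEM/F12 with 10% FBS, electroporated with NF-κB luciferase plasmid (160 V, one 70-ms pulse), plated at 1.25 × 10⁵ cells/well. After 24 h, graded compound concentrations added 30 min before PMA 70 ng/mL, then 8 h incubation. Luciferase read-out, % inhibition versus vehicle, IC50 from dose curves. Sp-1 reporter served as nonspecific control.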

| Structure (SMILES) | IC50 [µM] |
| --- | --- |
| c1ccc2oc(SCCCCN3CCN(CCCCSc4nc5ccccc5o4)CC3)nc2c1 | 1.4 |
| O=c1sc2ccccc2n1CCCCN1CCN(CCCn2c(=O)sc3ccccc32)CC1 | 1.71 |

system: BT-549; assay: Cytotoxicity against human BT549 cells up to 25 ug/ml after 48 hrs by neutral red assay relative to control; assay type: cell-based; conditions: bt-549, 48 h; summary of the method: as §2

| Structure (SMILES) | Activity |
| --- | --- |
| O=c1oc2ccccc2n1CCCCCN1CCN(CCCCn2c(=O)oc3ccccc32)CC1 | Non-toxic |
| O=c1sc2ccccc2n1CCCN1CCN(CCCn2c(=O)sc3ccccc32)CC1 | Non-toxic |
| O=c1sc2ccccc2n1CCCN1CCN(CCn2c(=O)sc3ccccc32)CC1 | Non-toxic |
| O=c1sc2ccccc2n1CCCCN1CCN(CCCn2c(=O)sc3ccccc32)CC1 | Non-toxic |
| O=c1oc2ccccc2n1CCCCN1CCN(CCn2c(=O)oc3ccccc32)CC1 | Non-toxic |

system: KB; assay: Cytotoxicity against human KB cells up to 25 ug/ml after 48 hrs by neutral red assay relative to control; assay type: cell-based; conditions: not given; summary of the method: as §2

| Structure (SMILES) | Activity |
| --- | --- |
| O=c1oc2ccccc2n1CCCCCN1CCN(CCCCn2c(=O)oc3ccccc32)CC1 | Non-toxic |
| O=c1sc2ccccc2n1CCCN1CCN(CCCn2c(=O)sc3ccccc32)CC1 | Non-toxic |
| O=c1sc2ccccc2n1CCCN1CCN(CCn2c(=O)sc3ccccc32)CC1 | Non-toxic |
| O=c1sc2ccccc2n1CCCCN1CCN(CCCn2c(=O)sc3ccccc32)CC1 | Non-toxic |
| O=c1oc2ccccc2n1CCCCN1CCN(CCn2c(=O)oc3ccccc32)CC1 | Non-toxic |

system: BT-549; assay: Cytotoxicity against human BT549 cells after 48 hrs by neutral red assay relative to control; assay type: cell-based; conditions: BT-549, 48 h; summary of the method: as §1

| Structure (SMILES) | IC50 [µM] |
| --- | --- |
| COc1cccc2c1C(=O)c1c(O)c3c(c(O)c1C2=O)C[C@@](O)(C(=O)CO)C[C@@H]3O[C@H]1C[C@H](N)[C@H](O)[C@H](C)O1 [DOXORUBICIN] | 0.17 |
| c1ccc2oc(SCCCCN3CCN(CCCCSc4nc5ccccc5o4)CC3)nc2c1 | 22.5 |

system: SK-OV-3; assay: Cytotoxicity against human SKOV3 cells after 48 hrs by neutral red assay relative to control; assay type: cell-based; conditions: SK-OV-3, 48 h; summary of the method: as §1

| Structure (SMILES) | IC50 [µM] |
| --- | --- |
| COc1cccc2c1C(=O)c1c(O)c3c(c(O)c1C2=O)C[C@@](O)(C(=O)CO)C[C@@H]3O[C@H]1C[C@H](N)[C@H](O)[C@H](C)O1 [DOXORUBICIN] | 0.2 |

system: not listed separately; assay: Cytotoxicity against pig LLC-PK11 cells up to 25 ug/ml after 48 hrs by neutral red assay relative to control; assay type: cell-based, Sus scrofa; conditions: llc-pk11, 48 h; summary of the method: as §2

| Structure (SMILES) | Activity |
| --- | --- |
| O=c1oc2ccccc2n1CCCCCN1CCN(CCCCn2c(=O)oc3ccccc32)CC1 | Non-toxic |
| O=c1oc2ccccc2n1CCCCN1CCN(CCn2c(=O)oc3ccccc32)CC1 | Non-toxic |

system: Vero; assay: Cytotoxicity against African green monkey Vero cells up to 25 ug/ml after 48 hrs by neutral red assay relative to control; assay type: cell-based; conditions: chlorocebus sabaeus; summary of the method: as §2

| Structure (SMILES) | Activity |
| --- | --- |
| c1ccc2oc(SCCCCN3CCN(CCCCSc4nc5ccccc5o4)CC3)nc2c1 | Non-toxic |
| O=c1sc2ccccc2n1CCCN1CCN(CCCn2c(=O)sc3ccccc32)CC1 | Non-toxic |
| O=c1sc2ccccc2n1CCCN1CCN(CCn2c(=O)sc3ccccc32)CC1 | Non-toxic |
| O=c1sc2ccccc2n1CCCCN1CCN(CCCn2c(=O)sc3ccccc32)CC1 | Non-toxic |
| O=c1oc2ccccc2n1CCCCN1CCN(CCn2c(=O)oc3ccccc32)CC1 | Non-toxic |

system: SK-MEL; assay: Cytotoxicity against human SK-MEL cells up to 25 ug/ml after 48 hrs by neutral red assay relative to control; assay type: cell-based; conditions: not given; summary of the method: as §2

| Structure (SMILES) | Activity |
| --- | --- |
| O=c1oc2ccccc2n1CCCCCN1CCN(CCCCn2c(=O)oc3ccccc32)CC1 | Non-toxic |
| O=c1sc2ccccc2n1CCCN1CCN(CCCn2c(=O)sc3ccccc32)CC1 | Non-toxic |
| O=c1sc2ccccc2n1CCCN1CCN(CCn2c(=O)sc3ccccc32)CC1 | Non-toxic |
| O=c1sc2ccccc2n1CCCCN1CCN(CCCn2c(=O)sc3ccccc32)CC1 | Non-toxic |
| O=c1oc2ccccc2n1CCCCN1CCN(CCn2c(=O)oc3ccccc32)CC1 | Non-toxic |

system: SK-MEL; assay: Cytotoxicity against human SK-MEL cells after 48 hrs by neutral red assay relative to control; assay type: cell-based; conditions: not given; summary of the method: as §1

| Structure (SMILES) | IC50 [µM] |
| --- | --- |
| COc1cccc2c1C(=O)c1c(O)c3c(c(O)c1C2=O)C[C@@](O)(C(=O)CO)C[C@@H]3O[C@H]1C[C@H](N)[C@H](O)[C@H](C)O1 [DOXORUBICIN] | 0.14 |
| c1ccc2oc(SCCCCN3CCN(CCCCSc4nc5ccccc5o4)CC3)nc2c1 | 25 |
